Data published in PMC11920041 (NPJ Parkinson's Disease, 2025).
Read-outs that look alike come from different tables or passages of the source.

Tests used:
[1] = cited from earlier work
tyrDC = conditions: cited from earlier work
AADC = conditions: cited from earlier work
[2] = mice; cited from earlier work
[3] = type: in vivo; conditions: human, plasma, oral, median [interquartile range]; for AUC: up to 3 h
How it was run: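 Fasting ≥12 h after last meal, dosing from 9:00 a.m.; PD patients on oral levodopa, diagnosed by UK Brain Bank criteria; no concomitant magnesium oxide or prokinetics. Blood via indwelling catheter before and 15–180 min after dose; centrifuged 1000 g, 10 min, 4 °C; plasma stored −80 °C; HPLC-ECD. Cmax and Tmax taken from the curve; AUC to 3 h by linear trapezoidal rule.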

[4] = administered in combination with carbidopa; cited from earlier work
[5] = concomitant use in patients with PD; cited from earlier work
[6] = tested on: small intestinal bacterial overgrowth (SIBO); conditions: eradication of SIBO in patients with PD; cited from earlier work
[7] = female, female patients, n = 12

For `[O]=[Mg]` [magnesium oxide], the “effect of concomitant use on bioavailability of levodopa” value [1] is given as “may reduce”.

In the case of `N[C@@](CF)(Cc1ccc(O)cc1)C(=O)O` [AFMT, (S)-α-fluoromethyltyrosine], the “inhibition of tyrDC-mediated levodopa decarboxylation” value (tyrDC) is listed as “selective inhibitor”, the “effect on AADC” value (AADC) is listed as “without affecting AADC” and the “effect of concomitant use on levodopa Cmax” value [2] is listed as “increased”.

For `N[C@@H](Cc1ccc(O)c(O)c1)C(=O)O` [levodopa], the AUC [3, 7] was 12.7 µM·h, the Cmax [3, 7] was 10.4 µM and the Tmax ([3]; low levodopa Cmax group (< 9 μmol/L), n = 11) was 45 min. The AUC ([3]; male, male patients, n = 9) was 6.95 µM·h, the Cmax ([3]; male, male patients, n = 9) was 4.88 µM and the Tmax ([3]; male, male patients, n = 9) was 45 min. For the same compound, the half-life [4] was “approximately 90 min”.

For `COc1ccc2nc([S@@+]([O-])Cc3ncc(C)c(OC)c3C)[nH]c2c1` [esomeprazole], the “effect on levels of carbidopa in the plasma” value [5] is given as “without affecting” and the “effect on levels of levodopa in the plasma” value [5] is given as “reduced”.

In the case of `CO[C@H]1/C=C/O[C@@]2(C)Oc3c(C)c(O)c4c(O)c(c5c(nc6cc(C)ccn65)c4c3C2=O)NC(=O)/C(C)=C\C=C\[C@H](C)[C@H](O)[C@@H](C)[C@@H](O)[C@@H](C)[C@H](OC(C)=O)[C@@H]1C` [rifaximin], the “effect on motor fluctuations” value [6] is listed as “improves motor fluctuations”.
